What all share (assay type): functional, cell-based
In one experiment the test system is MES-SA. The experiment is described as follows: Concentration required for 50% inhibition of human MES-SA cell proliferation. In outline: (§1)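 Solid-tumour lines (HT-29, PC-3, MES-SA, and its mdr-1/P-glycoprotein-high MES-SA/Dx5 subclone) were seeded at (2.5-5) × 10^3 cells per well. They were exposed to escalating prodrug concentrations for 4 days, then harvested. Proliferation was measured by Hoechst DNA staining, and IC50 values are given in µM.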

In another experiment the test system is PC-3. The experiment is described as follows: Concentration required for 50% inhibition of human PC-3 cell proliferation. The method in brief:
as §1

A further experiment has as its system HT-29. The experiment is described as follows: Concentration required for 50% inhibition of human HT-29 cell proliferation. In outline:
as §1

The next experiment deals with HL-60. The experiment is described as follows: Concentration required for 50% inhibition of human HL-60 cell proliferation. The method in brief: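 HL-60 leukemia cells, including the multidrug-resistant HL-60/MX2 subline with altered topoisomerase II activity, were seeded at (2.5-5) × 10^3 cells per well. They were exposed to escalating prodrug concentrations for 4 days. Proliferation was read by Alamar blue, and IC50 values are given in µM.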

A short description of experiment [1]: Concentration required for 50% inhibition of human MES-DX5 cell proliferation. The method in brief:
as §1

The term IC50 denotes the point on the concentration scale where inhibition reaches its midpoint. Higher therefore signals weaker potency. For `CCCC(=O)OCOC(=O)C(C)(C)C` [AN-9], the 50% inhibitory concentration (IC50) with MES-SA was determined as 40 µM; with PC-3, 56 µM; in the experiment on HT-29, 52 µM; in the experiment with HL-60, 36 µM; in experiment [1], 46 µM.

The values are drawn from ChEMBL document CHEMBL1142659, “The role of intracellularly released formaldehyde and butyric acid in the anticancer activity of acyloxyalkyl esters” (J Med Chem, 2005).
